Source: PubChem (several laboratories)
PolyA inhibitor: polyadenylation inhibitors in yeast reporter cells, primary screen, luminescence, S. cerevisiae; S. cerevisiae SKY197-pL101 polyadenylation reporter, beta-gal luminescence; efflux-impaired pdr1/pdr3 knockout yeast; score 100 = 6 SD above DMSO; activity score, % at 12 µM; hit rate 0.02% among 300,000; AID 1875, 2009;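 active = lowest replicate activity score at least 50, where 100 means six control SD above control mean; inconclusive = lowest score under 50 but half or more replicates reach 50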;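 also: yeast exposed to compound for 9 h at 30 °C; higher score means more reporter readthrough which indicates perturbed polyadenylation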
Efflux pump inh: inhibitors of Candida efflux pumps in yeast, primary screen, S. cerevisiae, Nile Red, multiplex; S. cerevisiae Candida pump triplex; inhibition, % at 10 µM; hit rate 0.44% among 330,000;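 active = plate passing quality check with inhibition over a set limit, or well fluorescence over plate mean plus 4 SD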;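 also: Nile Red retained in pooled yeast measured as flow cytometry median fluorescence; higher means more Nile Red kept so more efflux inhibition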
T cruzi inh: inhibitors of intracellular T. cruzi growth, primary screen, luminescence, NIH3T3 host cells. T. cruzi beta-gal in NIH3T3, 90 h. inhibition, % (no concentration beside the values). hit rate 1.4% among 300,000. AID 1885, 2009;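 active = mean inhibition across valid replicates above about 55%, limit read from the data; inconclusive = mean below that limit but half or more replicates reach it; inactive = mean below it, under half of replicates reach it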;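 also: signal also drops with host cell toxicity which is not excluded here; higher percent means less beta-gal luminescence so fewer parasites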
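Assay system: NIH/3T3 fibroblasts plus reporter T. cruzi. Amount: NIH/3T3 cells, 5,000 per well. Buffer or medium: DMEM, 2% fetal bovine serum. Doses: compound pinned at 50 nL/well, DMSO. Schedule: ≥90 h infection period, 3 h prior cell attachment. Signal: luminescent β-galactosidase signal after 60 min lysis. Read-out: parasite load inhibition, %.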
AI-2 QS modul: Vibrio harveyi AI-2 quorum sensing modulators, primary screen, JMH597 strain, luminescence/OD600 ratio; Vibrio harveyi JMH597 AI-2 luminescence/OD600 ratio, 9 h; hits give low values; strain lacks LuxN and CqsS sensors; 0 = neutral-control median; activity change, % at 7.5 µM; hit rate 0.4% among 300,000; in the data active = activity change below about -75%, passing the limit was not always enough; inconclusive = no clear call, values can overlap the other calls;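 also: luminescence divided by OD600 gain over 9 h not by final OD600 alone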
HDAC3 inh: HDAC3 deacetylase inhibitors, primary screen, biochemical, fluorescence, cell-free homogeneous; AID 2718, 2010; Histone deacetylase 3 (Homo sapiens), O15379; hit rate 0.15% among 320,000; recombinant HDAC3, fluorogenic peptide/trypsin coupled; inhibition, % at 8.3 µM; in the data active = inhibition above about 26%, passing the limit was not always enough; inconclusive = no clear call, values can overlap the other calls
Target sequence (O15379 whole entry, looked up): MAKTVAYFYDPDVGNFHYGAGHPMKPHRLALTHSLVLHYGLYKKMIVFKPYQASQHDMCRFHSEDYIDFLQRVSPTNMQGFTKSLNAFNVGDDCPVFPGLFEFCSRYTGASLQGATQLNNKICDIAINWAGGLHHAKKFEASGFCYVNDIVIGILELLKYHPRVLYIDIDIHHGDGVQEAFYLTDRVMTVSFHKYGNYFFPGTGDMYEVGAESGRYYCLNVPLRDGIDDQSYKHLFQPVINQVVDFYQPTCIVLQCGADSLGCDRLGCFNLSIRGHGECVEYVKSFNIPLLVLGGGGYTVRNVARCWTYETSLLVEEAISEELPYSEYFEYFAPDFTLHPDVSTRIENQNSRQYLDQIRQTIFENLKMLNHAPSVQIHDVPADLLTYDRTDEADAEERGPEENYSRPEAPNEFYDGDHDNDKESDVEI
Large screens that a line does not name were inactive; ! = not confirmed by another sample. The list is not random: actives were taken first. Their share in the collection is about 2.2%.

O=C1c2cccc3c(Nc4ccccc4Cl)c([N+](=O)[O-])cc(c23)C(=O)N1CCO	T cruzi inh 59.3
CC(C)(C)c1ccc2c(c1)OC(C(=O)N/N=C/c1ccc([N+](=O)[O-])o1)CO2 (stereo not drawn)	T cruzi inh 60, AI-2 QS modul inconclusive
COc1cc2ccccc2cc1C(=O)NNC(=O)c1ccccc1O	T cruzi inh 57.1
Cc1sc2nc(C(C)C)nc(SCC(=O)N3CCOCC3)c2c1C	none
CCCCN(CC)CCCNC(=O)C1CCN(c2ncnc3c2sc2cccc(F)c23)CC1	T cruzi inh 70.5
CN(C)CCc1cc2c(c3c1ccc1ccccc13)OCO2	PolyA inhibitor 59.4
O=C(c1ccccc1)n1nc(-c2ccccc2)nc1NCc1ccco1	HDAC3 inh 38.0
CCCN1CNc2c(c(=O)[nH]c(=S)n2CCc2ccc(OC)c(OC)c2)C1	none
Cc1cccc(OCc2nnc(SCC(=O)NC3CCCC3)n2C)c1	none
Cc1ccc(N=c2c([N+](=O)[O-])nn(-c3ccc4c(c3)OCCO4)n2O)c(Cl)c1	T cruzi inh 75
O=c1[nH]c2ccc(S(=O)(=O)N3CCN(c4ccc(F)cc4)CC3)cc2o1	none
CCCCC[n+]1cccc2c3ccccc3ccc21	T cruzi inh 73.2
Fc1ccccc1Cc1noc(CN2CCN(C/C=C/c3ccccc3)CC2)n1	T cruzi inh 67
CN1CCN(c2ccc(S(=O)(=O)N3CCCCC3)cc2NC(=O)COc2ccc(F)cc2)CC1	T cruzi inh 64
Cc1ccc(NC(=S)NNC(=S)Nc2cccc(C(F)(F)F)c2)cc1	HDAC3 inh inconclusive
COc1ccc(CNC(=S)Nc2ccc3nc(N4CCN(C)CC4)cc(C)c3c2)cc1	none
CC1CCN(S(=O)(=O)c2ccc(NC(=O)Cn3nnc(-c4ccccc4F)n3)cc2)CC1	T cruzi inh 69.1
O=C(NC1CC1)C1CCN(S(=O)(=O)c2ccc(Cl)c([N+](=O)[O-])c2)CC1	none (no result: PolyA inhibitor, T cruzi inh, AI-2 QS modul)
COc1cc(/C=C/c2ccc3cccc(O)c3n2)c(Br)cc1O	T cruzi inh 56
CC[n+]1ccccc1/C=C1\Sc2ccc(C)cc2N1C	T cruzi inh 63
COCCNC(=O)c1cccc(OC2CCN(C(C)COc3ccccc3)CC2)c1 (stereo not drawn)	none
Cc1cc(C)c2c(=O)n(CC(=O)Nc3cccc(Cl)c3C)sc2n1	T cruzi inh 58
COc1ccccc1C(=O)NNC(=S)NC(=O)c1cc(OC)c(OC)c(OC)c1	T cruzi inh 60.2
O=C(c1ccc(Cl)cc1)N1CCN(c2ccnc3cc(Cl)ccc23)CC1	T cruzi inh 69 (no result: Efflux pump inh, HDAC3 inh)
COc1ccccc1Nc1nc(N)nc(CSC(=S)N2CCN(c3ccccc3)CC2)n1	T cruzi inh 63
O=C1N[C@@H](Cc2cn(S(=O)(=O)c3ccc([N+](=O)[O-])cc3)c3ccccc23)C(=O)N[C@H]1Cc1ccccc1	none
N#CCC(=O)N/N=C/c1cc(-c2ccccc2)n(-c2ccc(Cl)cc2)c1-c1ccccc1	T cruzi inh 59.6
COc1ccc(C(=O)/C=C/c2ccc(OC)c(Cn3nnc4ccccc43)c2)cc1	none
Cc1cc(C)cc(OCC(O)CN2CCC(CN3C(=O)c4cccc5cccc(c45)C3=O)CC2)c1 (stereo not drawn)	T cruzi inh 57
CCCc1ccc(NC(=O)C2CCN(c3cnccn3)CC2)cc1	none (no result: HDAC3 inh)
O=[N+]([O-])c1cc(-c2nnc(C34CC5CC(CC(C5)C3)C4)o2)cc([N+](=O)[O-])c1	T cruzi inh 56.8
O=C(N/N=C/c1ccc(-c2cccc(C(F)(F)F)c2)o1)c1cccc(F)c1	T cruzi inh 69
O=C(COC(=O)c1ccc2c(c1[N+](=O)[O-])C(=O)c1ccccc1C2=O)NC1CC1	T cruzi inh 66 (no result: PolyA inhibitor)
CCOc1ccc(N(CCCCO)C(=S)NC(=O)c2ccc(C)c(Br)c2)cc1	none
CCCCCCCCNC(CO)(CO)CO	none
O=C1CCCCC1C(=O)c1cn(-c2ccc(Cl)c(Cl)c2)nn1 (stereo not drawn)	none
Cc1ccc(C2(c3ccc(C)cc3)CC2C(=O)Nc2ccc([N+](=O)[O-])cc2O)cc1 (stereo not drawn)	T cruzi inh 54.9
OC(CNCc1ccccc1)COc1ccccc1 (stereo not drawn)	none (no result: Efflux pump inh)
O=C(COc1ccc(Br)cc1)Nc1cc(S(=O)(=O)N2CCCCC2)ccc1N1CCCCC1	none (no result: HDAC3 inh)
Cc1ccc(-n2c(SCC(=O)NCc3ccco3)nc3c(sc4ccccc43)c2=O)cc1	none
Cc1nn(CC(=O)NC(=O)c2ccccc2)c(C)c1[N+](=O)[O-]	none (no result: PolyA inhibitor, T cruzi inh, AI-2 QS modul)
CC(=O)c1cccc(NC(=O)/C=C/c2ccc([N+](=O)[O-])s2)c1	T cruzi inh 55.9 (no result: Efflux pump inh, HDAC3 inh)
COc1ccccc1Nc1ncnc2c1c(C)c(C)n2CCCN(C)C	T cruzi inh 57.8
Cc1ccc(-n2c(C)cc(/C=C3\SC(=O)NC3=O)c2C)cc1	none (no result: HDAC3 inh)
COc1ccc(CN2CCN(Cc3ccc(C(F)(F)F)cc3)CC2)c(OC)c1	none
COCc1cc(CN2CCCC(C(=O)c3cccc(C(F)(F)F)c3)C2)ccc1OC (stereo not drawn)	T cruzi inh 65.7
COc1cc(OC)c(C2CC(=O)N3CN(c4ccccc4C)CSC3=C2C#N)cc1OC (stereo not drawn)	none
O=C1S/C(=C\c2ccc(O)c([N+](=O)[O-])c2)C(=O)N1c1ccccc1Cl	PolyA inhibitor 83.1
O=C(Nc1cccc(Cl)c1)Nc1cc(S(=O)(=O)N2CCCCC2)ccc1Cl	T cruzi inh 54.7
CC(C)c1ccc(OCC(=O)NNC(=O)c2cnccn2)cc1	AI-2 QS modul -83
Cc1c(/C=N/Nc2nc3ccccc3[nH]2)c2ccccc2n1C	T cruzi inh 56
CC(C)(C)c1ccc(S(=O)(=O)N2CCN(C(=O)C3CCC3)CC2)cc1	none
CN(CCc1ccccn1)C1CCCN(S(=O)(=O)c2ccc(F)c(Cl)c2)C1 (stereo not drawn)	T cruzi inh 72.5
CCCN1CCc2c(sc(NC(=O)CCS(=O)(=O)c3ccccc3)c2C(=O)OC)C1	none
CN1CCN(Cc2nc(Cc3ccccc3)no2)CC1c1ccccc1 (stereo not drawn)	none
COc1ccc(-c2ncc(CN3CCN(CCC(C)C)C(CCO)C3)cn2)cc1 (stereo not drawn)	T cruzi inh 61
Cc1ccc(C(=O)N2CCCC(CCC(=O)N3CCN(c4ccccn4)CC3)C2)cc1 (stereo not drawn)	none
O=S(=O)(N/N=C\c1ccc(-c2ccccc2Cl)o1)c1ccccc1	none
Cc1cc(N2CCN(C)CC2)nc2ccc(NC(=S)NCCC(C)C)cc12	T cruzi inh 57.4
CC1=C(C#N)C(c2ccc(O)cc2)C2=C(CCCC2=O)N1 (stereo not drawn)	none
O=C(C1=C[C@H](c2csc3ccccc23)C[C@H](OCc2ccc(CO)cc2)O1)N1CCN(Cc2ccccc2)CC1	none
